Experimental data from article PMC9279635 (Acta Pharmaceutica Sinica. B, 2021).

Experiments:
DDR1 = DDR1 (Homo sapiens, UniProt Q08345); assay: ELISA kinase assay, DDR1; format: biochemical
RET = RET (Homo sapiens, UniProt P07949); assay: ELISA kinase assay, RET; format: biochemical
Flt-3 = molecular target: T1, Flt-3 (Homo sapiens, UniProt P36888); assay: ELISA kinase assay, Flt-3; format: biochemical; conditions: read-out: Flt-3 inhibition@100 nmol/L
T1 sequence (P36888 27-993): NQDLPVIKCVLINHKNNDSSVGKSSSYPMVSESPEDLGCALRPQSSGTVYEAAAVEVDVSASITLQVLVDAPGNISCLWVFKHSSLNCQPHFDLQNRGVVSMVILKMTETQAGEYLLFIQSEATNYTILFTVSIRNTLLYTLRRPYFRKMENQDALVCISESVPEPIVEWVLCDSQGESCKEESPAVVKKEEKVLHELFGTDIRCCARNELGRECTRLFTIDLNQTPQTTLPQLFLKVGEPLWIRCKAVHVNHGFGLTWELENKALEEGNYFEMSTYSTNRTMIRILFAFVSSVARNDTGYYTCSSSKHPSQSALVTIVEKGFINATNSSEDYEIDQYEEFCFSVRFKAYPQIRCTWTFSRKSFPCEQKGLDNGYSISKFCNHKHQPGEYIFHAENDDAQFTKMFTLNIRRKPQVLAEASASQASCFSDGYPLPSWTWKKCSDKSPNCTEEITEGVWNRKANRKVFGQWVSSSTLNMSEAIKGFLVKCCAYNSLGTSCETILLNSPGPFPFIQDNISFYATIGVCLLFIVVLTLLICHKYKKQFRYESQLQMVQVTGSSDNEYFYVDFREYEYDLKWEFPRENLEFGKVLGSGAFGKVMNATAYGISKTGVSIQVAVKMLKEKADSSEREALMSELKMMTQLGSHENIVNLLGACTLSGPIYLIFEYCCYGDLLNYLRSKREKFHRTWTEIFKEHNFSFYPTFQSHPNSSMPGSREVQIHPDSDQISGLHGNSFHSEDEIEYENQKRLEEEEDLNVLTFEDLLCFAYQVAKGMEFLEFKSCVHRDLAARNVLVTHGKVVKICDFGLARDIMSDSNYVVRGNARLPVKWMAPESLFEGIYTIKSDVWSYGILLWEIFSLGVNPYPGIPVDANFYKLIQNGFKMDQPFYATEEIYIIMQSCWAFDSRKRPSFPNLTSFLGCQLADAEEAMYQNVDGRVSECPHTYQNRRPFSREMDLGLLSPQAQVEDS

KDR = KDR (Homo sapiens, UniProt P35968); assay: ELISA kinase assay, KDR; format: biochemical; conditions: 10 nmol/L
ALK = ALK (Homo sapiens, UniProt Q9UM73); assay: Kinase selectivity test, ALK; format: biochemical; conditions: 1 μmol/L
ABL = ABL (Homo sapiens, UniProt P00519); assay: Kinase selectivity test, ABL; format: biochemical; conditions: 10 nmol/L
VEGFR-1 = VEGFR-1 (Homo sapiens, UniProt P17948); assay: Kinase selectivity test, VEGFR-1; format: biochemical; conditions: 10 nmol/L
PDGFR = assay: Kinase selectivity test, PDGFR; format: biochemical; conditions: 10 nmol/L
EPH-A2 = EPH-A2 (Homo sapiens, UniProt P29317); assay: Kinase selectivity test, EPH-A2; format: biochemical; conditions: 10 nmol/L
AXL = molecular target: T2, AXL (Homo sapiens, UniProt P30530); assay: Kinase selectivity test, AXL; format: biochemical; conditions: 10 nmol/L
T2 sequence (P30530 26-894): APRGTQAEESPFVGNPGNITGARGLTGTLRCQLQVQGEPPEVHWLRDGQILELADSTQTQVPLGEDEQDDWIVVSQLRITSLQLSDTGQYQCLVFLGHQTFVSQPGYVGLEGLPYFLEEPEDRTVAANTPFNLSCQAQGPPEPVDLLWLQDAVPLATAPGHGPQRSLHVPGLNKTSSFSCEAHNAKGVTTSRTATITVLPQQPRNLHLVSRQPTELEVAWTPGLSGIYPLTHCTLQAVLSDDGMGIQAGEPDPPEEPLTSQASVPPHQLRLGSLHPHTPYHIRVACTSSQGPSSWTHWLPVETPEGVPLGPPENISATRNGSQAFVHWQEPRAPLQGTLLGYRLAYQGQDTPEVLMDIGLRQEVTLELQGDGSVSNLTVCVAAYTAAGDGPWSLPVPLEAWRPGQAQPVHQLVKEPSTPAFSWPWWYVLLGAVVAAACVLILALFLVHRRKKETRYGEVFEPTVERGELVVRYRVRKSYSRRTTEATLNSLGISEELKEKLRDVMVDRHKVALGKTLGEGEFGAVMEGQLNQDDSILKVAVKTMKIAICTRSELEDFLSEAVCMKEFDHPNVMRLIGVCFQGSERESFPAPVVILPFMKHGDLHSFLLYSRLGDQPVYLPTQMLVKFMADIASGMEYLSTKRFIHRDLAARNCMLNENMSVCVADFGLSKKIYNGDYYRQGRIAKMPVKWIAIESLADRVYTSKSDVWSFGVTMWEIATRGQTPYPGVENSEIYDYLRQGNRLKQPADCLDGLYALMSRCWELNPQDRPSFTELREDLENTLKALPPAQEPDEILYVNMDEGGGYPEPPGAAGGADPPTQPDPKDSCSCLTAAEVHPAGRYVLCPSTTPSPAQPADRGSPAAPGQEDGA

FGFR-1 = FGFR-1 (Homo sapiens, UniProt P11362); assay: Kinase selectivity test, FGFR-1; format: biochemical; conditions: 10 nmol/L
ErbB4 = ErbB4 (Homo sapiens, UniProt Q15303); assay: Kinase selectivity test, ErbB4; format: biochemical; conditions: 10 nmol/L
c-Src = c-Src (Homo sapiens, UniProt P12931); assay: Kinase selectivity test, c-Src; format: biochemical; conditions: 10 nmol/L
[1] = system: DDR2 phosphorylation in MRC-5; assay: DDR2 phosphorylation in TGF-β stimulated MRC-5; format: cell-based; conditions: 1 μmol/L, MRC-5, 24 h TGF-β stimulation
Summary of the method: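 Confluent MRC-5 fibroblasts are stimulated with TGF-β (5 ng/mL) and treated with a range of test compound concentrations for 24 h. Western blots are probed for phospho-DDR2, fibronectin, α-SMA, with GAPDH as loading control.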

Chain of RET (P07949 29-1114): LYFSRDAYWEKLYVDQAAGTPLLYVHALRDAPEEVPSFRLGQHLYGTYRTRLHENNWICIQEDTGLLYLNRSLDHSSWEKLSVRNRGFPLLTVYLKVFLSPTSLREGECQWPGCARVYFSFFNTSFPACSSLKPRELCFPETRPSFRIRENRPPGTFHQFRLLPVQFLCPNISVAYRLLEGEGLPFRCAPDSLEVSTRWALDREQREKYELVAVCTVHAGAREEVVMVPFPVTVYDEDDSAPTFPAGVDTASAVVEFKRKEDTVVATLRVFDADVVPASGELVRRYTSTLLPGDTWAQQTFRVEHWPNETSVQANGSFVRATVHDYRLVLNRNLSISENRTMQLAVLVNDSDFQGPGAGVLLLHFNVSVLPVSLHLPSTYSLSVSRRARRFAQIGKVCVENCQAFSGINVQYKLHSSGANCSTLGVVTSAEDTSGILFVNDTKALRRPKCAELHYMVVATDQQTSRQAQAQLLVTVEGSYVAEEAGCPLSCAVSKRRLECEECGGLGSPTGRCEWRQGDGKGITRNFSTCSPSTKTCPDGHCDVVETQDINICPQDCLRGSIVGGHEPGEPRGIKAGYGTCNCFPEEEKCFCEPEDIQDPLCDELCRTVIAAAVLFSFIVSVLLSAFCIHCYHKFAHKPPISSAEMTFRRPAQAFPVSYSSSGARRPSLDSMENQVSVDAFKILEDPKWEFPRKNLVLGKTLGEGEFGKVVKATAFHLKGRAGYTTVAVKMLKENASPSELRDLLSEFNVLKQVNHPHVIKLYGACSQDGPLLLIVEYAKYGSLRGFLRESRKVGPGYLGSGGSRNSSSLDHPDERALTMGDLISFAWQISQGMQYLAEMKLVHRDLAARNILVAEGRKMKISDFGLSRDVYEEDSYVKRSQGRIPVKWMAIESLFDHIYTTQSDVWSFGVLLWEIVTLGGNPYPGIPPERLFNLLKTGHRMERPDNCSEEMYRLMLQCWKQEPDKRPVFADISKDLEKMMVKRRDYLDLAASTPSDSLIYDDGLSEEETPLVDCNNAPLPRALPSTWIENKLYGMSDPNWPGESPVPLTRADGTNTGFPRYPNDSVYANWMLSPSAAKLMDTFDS
Chain of EPH-A2 (P29317 24-976): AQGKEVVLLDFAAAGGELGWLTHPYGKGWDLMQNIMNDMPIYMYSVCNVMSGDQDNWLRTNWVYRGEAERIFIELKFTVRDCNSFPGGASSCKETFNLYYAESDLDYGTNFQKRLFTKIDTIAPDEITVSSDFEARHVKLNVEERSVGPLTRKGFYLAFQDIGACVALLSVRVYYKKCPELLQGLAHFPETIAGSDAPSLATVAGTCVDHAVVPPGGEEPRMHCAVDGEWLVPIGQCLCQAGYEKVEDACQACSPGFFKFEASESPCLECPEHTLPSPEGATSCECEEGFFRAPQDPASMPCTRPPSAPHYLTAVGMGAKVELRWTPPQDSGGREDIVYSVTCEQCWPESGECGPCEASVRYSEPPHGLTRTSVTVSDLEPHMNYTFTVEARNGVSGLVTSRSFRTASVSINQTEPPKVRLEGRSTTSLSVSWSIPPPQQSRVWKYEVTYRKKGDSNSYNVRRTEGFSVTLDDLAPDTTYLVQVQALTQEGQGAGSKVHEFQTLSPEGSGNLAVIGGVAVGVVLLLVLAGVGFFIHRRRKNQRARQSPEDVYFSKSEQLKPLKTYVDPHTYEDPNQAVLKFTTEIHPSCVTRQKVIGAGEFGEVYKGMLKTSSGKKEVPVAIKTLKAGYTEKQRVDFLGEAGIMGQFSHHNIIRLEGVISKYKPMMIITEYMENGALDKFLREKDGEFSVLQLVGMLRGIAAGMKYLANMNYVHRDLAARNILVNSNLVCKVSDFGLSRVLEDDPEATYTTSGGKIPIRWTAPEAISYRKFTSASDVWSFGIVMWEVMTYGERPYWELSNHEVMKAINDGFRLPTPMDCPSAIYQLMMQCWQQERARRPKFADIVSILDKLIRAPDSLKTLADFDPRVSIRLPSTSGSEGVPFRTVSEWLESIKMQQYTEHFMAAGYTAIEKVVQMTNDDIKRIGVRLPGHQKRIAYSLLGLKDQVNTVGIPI
Chain of VEGFR-1 (P17948 27-1338): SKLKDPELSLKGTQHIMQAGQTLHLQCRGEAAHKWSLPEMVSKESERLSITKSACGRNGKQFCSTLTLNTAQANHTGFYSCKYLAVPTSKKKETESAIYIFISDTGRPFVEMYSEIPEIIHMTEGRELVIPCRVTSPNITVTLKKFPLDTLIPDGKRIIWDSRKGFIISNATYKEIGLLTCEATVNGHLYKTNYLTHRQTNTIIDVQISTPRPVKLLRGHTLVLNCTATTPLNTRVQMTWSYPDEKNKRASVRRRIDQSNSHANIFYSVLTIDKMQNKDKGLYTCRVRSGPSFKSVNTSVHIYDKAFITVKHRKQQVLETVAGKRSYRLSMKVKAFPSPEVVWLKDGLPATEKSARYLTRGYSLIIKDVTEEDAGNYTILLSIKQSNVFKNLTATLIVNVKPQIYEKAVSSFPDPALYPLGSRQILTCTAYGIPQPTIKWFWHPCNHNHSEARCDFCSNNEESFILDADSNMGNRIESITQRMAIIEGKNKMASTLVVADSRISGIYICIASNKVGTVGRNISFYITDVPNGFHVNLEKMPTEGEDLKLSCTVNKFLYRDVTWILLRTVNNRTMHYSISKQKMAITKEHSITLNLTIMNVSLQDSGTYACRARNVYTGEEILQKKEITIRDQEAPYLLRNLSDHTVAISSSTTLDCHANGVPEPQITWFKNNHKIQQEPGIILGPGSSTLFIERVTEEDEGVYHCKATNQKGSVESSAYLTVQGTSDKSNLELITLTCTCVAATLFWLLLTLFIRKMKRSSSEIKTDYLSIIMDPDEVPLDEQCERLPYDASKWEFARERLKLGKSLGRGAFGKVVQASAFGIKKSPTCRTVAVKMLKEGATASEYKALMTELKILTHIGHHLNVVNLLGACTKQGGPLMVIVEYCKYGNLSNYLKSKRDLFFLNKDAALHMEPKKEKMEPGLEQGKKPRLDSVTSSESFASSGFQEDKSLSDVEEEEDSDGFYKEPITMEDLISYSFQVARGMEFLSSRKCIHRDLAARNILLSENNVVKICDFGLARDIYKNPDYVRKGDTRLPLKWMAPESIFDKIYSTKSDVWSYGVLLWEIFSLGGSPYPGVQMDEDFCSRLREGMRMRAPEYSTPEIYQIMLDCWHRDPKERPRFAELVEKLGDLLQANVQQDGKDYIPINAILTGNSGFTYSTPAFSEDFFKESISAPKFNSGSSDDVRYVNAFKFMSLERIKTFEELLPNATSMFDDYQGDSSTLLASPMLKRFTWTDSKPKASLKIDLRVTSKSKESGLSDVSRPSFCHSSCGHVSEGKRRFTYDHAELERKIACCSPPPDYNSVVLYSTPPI
Chain of ABL (P00519 whole entry): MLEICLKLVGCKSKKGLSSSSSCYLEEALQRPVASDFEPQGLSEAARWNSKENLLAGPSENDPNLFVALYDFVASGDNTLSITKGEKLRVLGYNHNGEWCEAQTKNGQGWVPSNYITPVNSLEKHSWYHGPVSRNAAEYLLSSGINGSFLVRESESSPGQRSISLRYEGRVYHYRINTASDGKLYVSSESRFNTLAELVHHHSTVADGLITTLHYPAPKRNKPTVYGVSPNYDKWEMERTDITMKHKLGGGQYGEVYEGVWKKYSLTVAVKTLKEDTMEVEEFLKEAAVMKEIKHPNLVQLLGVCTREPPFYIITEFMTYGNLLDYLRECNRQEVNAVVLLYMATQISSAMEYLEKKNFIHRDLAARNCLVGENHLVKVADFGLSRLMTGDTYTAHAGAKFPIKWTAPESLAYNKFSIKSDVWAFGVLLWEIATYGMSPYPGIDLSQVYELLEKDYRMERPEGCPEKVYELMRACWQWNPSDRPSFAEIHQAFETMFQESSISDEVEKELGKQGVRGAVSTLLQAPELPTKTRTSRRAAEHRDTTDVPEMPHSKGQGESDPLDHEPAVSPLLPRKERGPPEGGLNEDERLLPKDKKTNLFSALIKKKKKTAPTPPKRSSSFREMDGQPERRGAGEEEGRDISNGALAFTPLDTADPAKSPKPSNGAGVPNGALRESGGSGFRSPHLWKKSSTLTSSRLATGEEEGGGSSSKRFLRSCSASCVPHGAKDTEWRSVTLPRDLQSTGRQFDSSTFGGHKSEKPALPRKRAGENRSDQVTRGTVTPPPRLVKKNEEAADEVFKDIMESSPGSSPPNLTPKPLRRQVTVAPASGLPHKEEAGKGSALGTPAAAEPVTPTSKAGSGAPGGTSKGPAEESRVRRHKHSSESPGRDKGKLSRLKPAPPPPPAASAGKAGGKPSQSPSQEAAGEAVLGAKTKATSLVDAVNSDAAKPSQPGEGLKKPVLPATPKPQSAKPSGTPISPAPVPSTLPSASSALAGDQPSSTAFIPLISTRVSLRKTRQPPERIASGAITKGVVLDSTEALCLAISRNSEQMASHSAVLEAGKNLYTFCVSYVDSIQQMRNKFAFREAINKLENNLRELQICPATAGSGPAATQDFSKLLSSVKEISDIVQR
Chain of c-Src (P12931 whole entry): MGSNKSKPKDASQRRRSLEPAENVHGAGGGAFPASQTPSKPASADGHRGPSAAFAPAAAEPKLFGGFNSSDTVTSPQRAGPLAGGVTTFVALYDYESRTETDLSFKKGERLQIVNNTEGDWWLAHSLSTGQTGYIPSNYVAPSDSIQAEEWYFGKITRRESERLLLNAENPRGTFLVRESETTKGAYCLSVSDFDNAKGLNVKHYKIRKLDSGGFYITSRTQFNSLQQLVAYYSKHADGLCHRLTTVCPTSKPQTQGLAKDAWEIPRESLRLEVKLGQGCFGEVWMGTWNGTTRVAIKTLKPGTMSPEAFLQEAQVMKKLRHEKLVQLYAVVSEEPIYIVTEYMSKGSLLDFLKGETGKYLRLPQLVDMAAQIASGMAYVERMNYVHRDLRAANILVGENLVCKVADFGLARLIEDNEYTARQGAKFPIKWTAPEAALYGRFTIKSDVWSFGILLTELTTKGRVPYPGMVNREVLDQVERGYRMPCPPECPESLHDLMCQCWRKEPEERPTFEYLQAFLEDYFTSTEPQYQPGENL

Cc1ccc(C(=O)Nc2cccc(C(F)(F)F)c2)cc1-c1ccc2nc(Nc3cnn(C)c3)ncc2c1 [Compound 22, 4-Methyl-3-(2-((1-methyl-1H-pyrazol-4-yl)amino)quinazolin-6-yl)-N-(3-(trifluoromethyl)phenyl)benzamide]
IC50 (DDR1): 8.13 nM
inhibition at 0.01 µM (RET; read-out: RET inhibition @10 nmol/L): > 50%
inhibition at 0.1 µM (RET; read-out: RET inhibition @100 nmol/L): 97.2%
inhibition at 0.1 µM (Flt-3): 80.3%
KDR inhibition ratio (KDR): over 50%
inhibition ratio on ALK (ALK): 18.5%
ABL inhibition ratio (ABL): over 50%
VEGFR-1 inhibition ratio (VEGFR-1): over 50%
PDGFR inhibition ratio (PDGFR): over 50%
EPH-A2 inhibition ratio (EPH-A2): over 50%
AXL inhibition ratio (AXL): over 50%
FGFR-1 inhibition ratio (FGFR-1): over 50%
ErbB4 inhibition ratio (ErbB4): over 50%
c-Src inhibition ratio (c-Src): over 50%
inhibition of DDR2 phosphorylation [1]: high inhibitory activity
